Laboratory results from ChEMBL document CHEMBL3045447, “Isolation and structural elucidation of eight new related analogues of the mycotoxin (-)-botryodiplodin from Penicillium coalescens” (2007).

What was measured:
Format in all cases: functional
Oncopeltus fasciatus = experiment: Insecticidal activity against Oncopeltus fasciatus fourth-instar larvae assessed as insect mortality measured after 72 hr post compound application
How it was run: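 Treated nymphs confined in a 9 cm Petri dish with food and water ad libitum. Acetone-only controls run in parallel. Acute toxicity scored as dead insects after 72 h, in triplicate. LD50 (µg/nymph) from linear regression of probit mortality on log dose.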

Verticillium dahliae [1] = experiment: Antifungal activity against Verticillium dahliae CCM 269 at 0.2 mg/disk after 72 hr by paper disk-agar diffusion assay
How it was run: (§1)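 Paper disk–agar diffusion, triplicate. Fungus grown on PDA 7 days at 28 °C. Conidia suspended at ca. 10^6/mL in 0.05% Tween 80. 1 mL seeded into 15 mL PDA. After solidification, four 0.5 cm paper disks loaded with test product. Inhibition zone (mm) read at 72 h. Solvent-only disks as negative control; benomyl disks, dose set per species, as positive control.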

Staphylococcus aureus = experiment: Antibacterial activity against Staphylococcus aureus CECT 86 at 0.2 mg/disk after 24 hr by paper disk agar diffusion assay
How it was run: (§2)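 Paper disk–agar diffusion, triplicate. Each bacterium grown 24 h in Nutrient Broth at 28 °C or 37 °C, per organism. 1 mL suspension inoculated into a plate, then 15 mL Plate Count Agar added. Five loaded disks placed after solidification. Plates incubated 24 h dark at 28 or 37 °C. Halo measured. Solvent-only disks as negative control; tetracycline chlorhydrate as positive control.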

[2] = test system: Phytophthora citrophthora; experiment: Antifungal activity against Phytophthora citrophthora CECT 2353 at 0.2 mg/disk after 72 hr by paper disk agar diffusion assay; how it was run: as §1
Ceratitis capitata = experiment: Insecticidal activity against Ceratitis capitata 2 to 3 days old adult male flies assessed as insect mortality measured after 10 days post compound application
How it was run: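 Topical dose in 1 µL acetone applied by micropipet to the ventral abdomen of ice-anaesthetised 2–3-day-old adults, five males plus five females per group. Controls got acetone alone. Flies kept in a netted box with diet and water ad libitum. Mortality scored every 24 h for 10 days, in triplicate. LD50 from probit of mortality vs log dose.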

[3] = test system: Colletotrichum gloeosporioides; experiment: Antifungal activity against Colletotrichum gloeosporioides CECT 2859 at 0.5 ug/disk after 72 hr by paper disk-agar diffusion assay; conditions: CECT 2859, 72 h, read-out: IZ; how it was run: as §1
Trichothecium roseum = experiment: Antifungal activity against Trichothecium roseum CECT 2410 at 5 ug/disk after 72 hr by paper disk agar diffusion assay; conditions: CECT 2410, 72 h, read-out: IZ; how it was run: as §1
[4] = test system: Fusarium oxysporum f. sp. niveum; experiment: Antifungal activity against Fusarium oxysporum f. sp. niveum CCM 259 at 5 ug/disk after 72 hr by paper disk-agar diffusion assay; conditions: CCM 259, 72 h, read-out: IZ; how it was run: as §1
Aspergillus parasiticus = experiment: Antifungal activity against Aspergillus parasiticus CECT 2681 at 1 ug/disk after 72 hr by paper disk agar diffusion assay; conditions: CECT 2681, 72 h, read-out: IZ; how it was run: as §1
[5] = test system: Fusarium oxysporum f. sp. gladioli; experiment: Antifungal activity against Fusarium oxysporum f. sp. gladioli CCM 233 at 10 ug/disk after 72 hr by paper disk agar diffusion assay; conditions: CCM 233, 72 h, read-out: IZ; how it was run: as §1
Verticillium dahliae [6] = experiment: Antifungal activity against Verticillium dahliae CCM 269 at 0.25 ug/disk after 72 hr by paper disk-agar diffusion assay; conditions: CCM 269, 72 h, read-out: IZ; how it was run: as §1
[7] = test system: Phytophthora citrophthora; experiment: Antifungal activity against Phytophthora citrophthora CECT 2353 at 1.5 ug/disk after 72 hr by paper disk agar diffusion assay; conditions: CECT 2353, 72 h, read-out: IZ; how it was run: as §1
Trichoderma viride = experiment: Antifungal activity against Hypocrea rufa CECT 2423 at 1 ug/disk after 72 hr by paper disk agar diffusion assay; conditions: CECT 2423, 72 h, read-out: IZ; how it was run: as §1
Penicillium italicum = experiment: Antifungal activity against Penicillium italicum CECT 2294 at 0.2 ug/disk after 72 hr by paper disk-agar diffusion assay; conditions: CECT 2294, 72 h, read-out: IZ; how it was run: as §1
Fusarium culmorum = experiment: Antifungal activity against Fusarium culmorum CECT 2148 at 10 ug/disk after 72 hr by paper disk agar diffusion assay; conditions: CECT 2148, 72 h, read-out: IZ; how it was run: as §1
[8] = test system: Pectobacterium carotovorum; experiment: Antibacterial activity against Pectobacterium carotovorum CECT 225 at 0.2 mg/disk […] by paper disk-agar diffusion assay
Enterococcus faecalis = experiment: Antibacterial activity against Enterococcus faecalis CECT 481 at 0.2 mg/disk after 24 hr by paper disk agar diffusion assay; how it was run: as §2
Escherichia coli = experiment: Antibacterial activity against Escherichia coli CECT 405 at 0.2 mg/disk after 24 hr by paper disk agar diffusion assay; how it was run: as §2
Bacillus cereus = experiment: Antibacterial activity against Bacillus cereus CECT 148 at 0.2 mg/disk after 24 hr by paper disk agar diffusion assay; how it was run: as §2

In the case of `CC(=O)O[C@@H]1OC[C@@H](C(C)=O)[C@H]1C` (relative stereo) [Botryodiplodin acetate], the LD50 (Oncopeltus fasciatus) is reported as 12.19 µg.
`CC(=O)[C@@H]1COC(O)[C@@H]1C` (single isomer, unassigned; (-)) [(-)-BOTRYODIPLODIN] was tested, and the “inhibition zone (IZ)” value (Verticillium dahliae [1]) was 17.31 mm, the LD50 (Oncopeltus fasciatus) was 5.55 µg and the “inhibition zone (IZ)” value (Staphylococcus aureus) was 13.53 mm. The “inhibition zone (IZ)” value [2] was 8.21 mm and the LD50 (Ceratitis capitata) was 12.9 µg.
`C=C(C(C)=O)[C@@H](C)CO[C@@H]1OC[C@@H](C(C)=O)[C@H]1C` [(-)-2-EPI-BOTRYODIPLODINENONE] was tested, and the LD50 (Oncopeltus fasciatus) was >15 µg.
`CC(=O)[C@@H]1CO[C@@H](O[C@@H]2OC[C@@H](C(C)=O)[C@H]2C)[C@@H]1C` [(-)-BOTRYODIPLODIN DIMER] was tested, and the LD50 (Oncopeltus fasciatus) was >15 µg.
In the case of `CCCCNC(=O)n1c(NC(=O)OC)nc2ccccc21` [BENOMYL], the zone of inhibition at 0.5 µg/disc [3] is reported as 26.7 mm, the zone of inhibition at 5 µg/disc (Trichothecium roseum) is reported as 29.7 mm and the zone of inhibition at 5 µg/disc [4] is reported as 17.3 mm. It also gave a zone of inhibition at 1 µg/disc (Aspergillus parasiticus) of 8.33 mm, a zone of inhibition at 10 µg/disc [5] of 9.33 mm and a zone of inhibition at 0.25 µg/disc (Verticillium dahliae [6]) of 14.3 mm. The zone of inhibition at 1.5 µg/disc [7] was 17.1 mm, the zone of inhibition at 1 µg/disc (Trichoderma viride) was 12.3 mm and the zone of inhibition at 0.2 µg/disc (Penicillium italicum) was 16.7 mm. It also gave a zone of inhibition at 10 µg/disc (Fusarium culmorum) of 19 mm.
For `CN(C)[C@@H]1C(O)=C(C(N)=O)C(=O)[C@@]2(O)C(O)=C3C(=O)c4c(O)cccc4[C@@](C)(O)[C@H]3C[C@@H]12.Cl` [TETRACYCLINE HYDROCHLORIDE], the “inhibition zone (IZ)” value [8] was 34.67 mm, the “inhibition zone (IZ)” value (Enterococcus faecalis) was 31.67 mm and the “inhibition zone (IZ)” value (Staphylococcus aureus) was 16.67 mm. For the same molecule, the “inhibition zone (IZ)” value (Escherichia coli) was 24 mm and the “inhibition zone (IZ)” value (Bacillus cereus) was 18.33 mm.
